From PubChem BioAssay
LMPTP block: blocks human LMPTP phosphatase. hit rate 0.22% among 360,000. P24666. recombinant LMPTP-A, OMFP fluorogenic substrate, fluorescence intensity. inhibition, % at 20 µM;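 active means compounds that cut the enzyme signal by at least half of the control window in the single-dose screen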;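 further: plate controls were DMSO wells with enzyme plus substrate for no effect and substrate without enzyme for full effect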
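Assay system: LMPTP-A enzyme. Input: 0.625 nM LMPTP-A final. Probe or stimulus: 400 µM OMFP. Compound dosing: single 20 µM dose. Schedule: 50 min dark incubation at room temperature. Detection: fluorescence intensity of OMFP turnover product. Read-out: percent inhibition versus substrate-only and uninhibited controls. Benchmarks: no-enzyme low control, uninhibited high control.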
Scp-1 inhibitor: blocks human Scp-1 phosphatase activity; Q9GZU7; Recombinant Scp1, phosphopeptide, malachite green phosphate absorbance; inhibition, % at 20 µM; hit rate 0.88% among 340,000;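 active means inhibition above about 50% at 20 µM, limit read from the data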;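 further: plate controls were DMSO wells with enzyme for no effect and wells lacking enzyme for full effect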
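Assay system: SCP-1 catalytic fragment, aa 76-261 | Buffer or medium: Tris acetate buffer pH 5.5 with MgCl2 and Tween-20 | Compound: One concentration, 20 µM, with 1.0% DMSO | Also added: Phospho 17-mer peptide substrate | Signal: Absorbance at 630 nm | Incubation: 45 min enzyme reaction at room temperature | Measure: % inhibition of SCP-1 phosphate liberation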
STEP inh: STEP (human) phosphatase inhibition; P54829; recombinant STEP, OMFP fluorogenic substrate, fluorescence; inhibition, % at 20 µM; hit rate 0.25% among 360,000; AID 588621;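 active means inhibition at 20 µM, scaled per plate between control wells, above about 37%, limit read from the data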;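 further: 0% = DMSO with enzyme and substrate and 100% = substrate only without enzyme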
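Assay system: isolated STEP enzyme / Timing: 20 min at room temperature, dark / Doses: 20 µM, 1% DMSO / Technique: fluorescence intensity, excitation 480 nm, emission 540 nm / Reagent: fluorogenic phosphatase substrate OMFP at 25 µM final / Measure: percent inhibition scaled to no-enzyme and uninhibited-enzyme controls, plate-pattern corrected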
SUMO1-SIM PPI: modulators of human SUMO1-mediated protein-protein interactions; P63165; SUMO1 binding to a labelled peptide, TR-FRET, 1 h; inhibition, % at 20 µM; hit rate 0.33% among 360,000; AID 602429; in the data active means inhibition above about 37%
DNMT1 block: blocks human DNA methyltransferase DNMT1 | P26358 | DNMT1 molecular beacon, Hinp1I cleavage, fluorescence | inhibition (reported as % activation of signal), % at 10 µM | hit rate 0.83% among 360,000 | AID 588458; in the data active means inhibition above about 50%
HKDC1 inh: blocks human hexokinase HKDC1 activity; inhibition, % at 20 µM; AID 493160; hit rate 0.16% among 340,000; recombinant HKDC1, G6PDH/diaphorase resazurin coupled fluorescence; Q2TB90;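 active means inhibition above about 35% when tested at 20 µM, limit read from the data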;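 further: plate controls were DMSO wells with enzyme for no effect and DMSO wells lacking enzyme for full effect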
Target sequence (Q2TB90 whole entry, looked up): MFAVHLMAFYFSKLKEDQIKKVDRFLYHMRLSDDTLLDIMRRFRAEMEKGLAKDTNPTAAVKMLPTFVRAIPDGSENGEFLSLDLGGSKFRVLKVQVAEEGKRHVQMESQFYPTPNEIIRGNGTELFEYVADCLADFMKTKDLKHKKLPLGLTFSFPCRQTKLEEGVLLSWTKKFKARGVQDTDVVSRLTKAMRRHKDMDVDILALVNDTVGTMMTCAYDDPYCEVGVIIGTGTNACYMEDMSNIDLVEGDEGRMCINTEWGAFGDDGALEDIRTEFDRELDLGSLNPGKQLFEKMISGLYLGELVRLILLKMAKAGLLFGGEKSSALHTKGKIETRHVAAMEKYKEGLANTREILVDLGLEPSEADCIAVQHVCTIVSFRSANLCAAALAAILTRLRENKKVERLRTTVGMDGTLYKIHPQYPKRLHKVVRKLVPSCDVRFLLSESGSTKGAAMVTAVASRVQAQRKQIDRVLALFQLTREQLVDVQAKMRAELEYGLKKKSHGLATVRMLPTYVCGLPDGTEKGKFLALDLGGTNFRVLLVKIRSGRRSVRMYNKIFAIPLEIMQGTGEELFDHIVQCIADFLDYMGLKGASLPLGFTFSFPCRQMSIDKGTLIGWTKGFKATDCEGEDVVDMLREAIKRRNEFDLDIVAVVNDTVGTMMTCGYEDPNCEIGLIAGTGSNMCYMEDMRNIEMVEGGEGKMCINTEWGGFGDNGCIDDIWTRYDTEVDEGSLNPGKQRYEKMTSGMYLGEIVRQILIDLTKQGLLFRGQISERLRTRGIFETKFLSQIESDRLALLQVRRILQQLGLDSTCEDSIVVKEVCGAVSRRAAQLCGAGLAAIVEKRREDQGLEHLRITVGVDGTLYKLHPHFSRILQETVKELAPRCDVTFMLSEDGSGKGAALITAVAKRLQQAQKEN
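test system = in-house recombinant HK5 (HKDC1) enzyme | amount = HKDC1 at 5 µg/mL | control set = DMSO-enzyme wells negative, buffer-substituted wells positive | compound = one dose of 20 µM, 1% DMSO | schedule = reaction time 90 min, room temperature, protected from light | technique = resorufin fluorescence at 613 nm | reagent = glucose with 1 mM ATP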
Scp-1 conf: Scp-1 (human) inhibition, single-dose confirmed; AID 540281; shares compounds with Scp-1 inhibitor; hit rate 61% among 2,500; inhibition, % at 20 µM; recombinant SCP-1 catalytic domain, phosphate release, malachite green absorbance;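 further: plate controls were DMSO with enzyme for no effect and buffer wells lacking enzyme for full effect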
MG interference: counter-screen for Scp-1 inhibitors: colorimetric interference; shares compounds with Scp-1 inhibitor; apparent inhibition (interference), % at 20 µM; Colorimetric interference counterscreen, malachite green absorbance 630 nm; 2,500 tested, under 10 active;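 further: compounds added after enzyme reaction finished so only phosphate colour detection is probed; plate controls were DMSO wells with completed Scp-1 reaction for no effect and substrate wells lacking enzyme for full effect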
Scp-1 Tm shift: binds human Scp-1, shifting its melting temperature; shares compounds with Scp-1 inhibitor; Recombinant SCP1, Sypro Orange thermal shift Tm; thermal shift relative to vanadate control, % at 40 µM; hit rate 25% among 1,500; AID 540329;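 active means substances whose mean melting-temperature shift, as a percentage of the reference inhibitor's shift, reaches about 5.3%, limit read from the data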;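 further: 0% = Tm of DMSO wells and 100% = Tm with sodium orthovanadate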
HKDC1 act conf2: confirmation of human HKDC1 activators; hit rate 14% among 740; inhibition, % at 20 µM; recombinant HKDC1, G6PDH/diaphorase resazurin fluorescence; hits give low values; shares compounds with HKDC1 inh;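 active means inhibition at or below a set negative limit, negative inhibition meaning the enzyme was activated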
Beacon interf DR: beacon fluorescence artifact, dose response counter-screen; AID 602382; IC50, µM; shares compounds with DNMT1 block; molecular beacon fluorescence, spectral interference counter-screen; 200 tested, under 10 active; call rule not given here
DNMT1 inh conf: confirmation of human DNMT1 inhibitors. AID 602385. hit rate 8% among 2,300. DNMT1 molecular beacon HinP1I cleavage, fluorescence. shares compounds with DNMT1 block. inhibition, % at 10 µM;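 active means average inhibition of at least 30% in the single-concentration confirmation test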
Beacon interf: beacon fluorescence artifact counter-screen; DNMT1 molecular beacon spectral interference counterscreen, fluorescence 485/520; shares compounds with DNMT1 block; activation (fluorescence interference), % at 10 µM; hit rate 1% among 2,300; AID 602387;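 active means activation of at least 30% at 10 µM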;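 further: DNMT1 catalytic domain with a HinP1I cleavage step and a FAM/dabcyl DNA beacon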
Numbers without * were called inactive; · = no result given. This is a sample that favours compounds with a hit; in the whole collection about 1.8% have one here.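 How the source made its calls, unless noted: active means inhibition of at least 30% at 20 µM; inactive means the rest.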

SMILES	LMPTP block	Scp-1 inhibitor	STEP inh	SUMO1-SIM PPI	DNMT1 block	HKDC1 inh	Scp-1 conf	MG interference	Scp-1 Tm shift	DNMT1 inh conf	Beacon interf	others
COc1ccc(S(=O)(=O)N2CCN(C(=O)c3cc4c(s3)CCC4)CC2)cc1	56.9*	84.3*	36.4	32.4	99.9*	33.9	67.9*	-17.5	5.1	39.9*	0.3	HKDC1 act conf2=-23.4;Beacon interf DR=>99
COc1cccc(-c2[nH]nc3c2C(c2ccsc2)C(C#N)=C(N)O3)c1 (centres undefined)	-0.6	-10.7	0.3	-5.4	-16.1	14.7	·	·	·	·	·
O=C(OCc1cc(=O)n2c(n1)sc1ccccc12)c1ccc(O)cc1O	12.8	78.1*	3.2	3.7	69.8*	1.9	60.1*	-11.7	0.1	6.2	-7.1
CCCSc1nc(C)c(-c2csc(C(C#N)=C3CCCC3)n2)cc1C#N	15.6	57.3*	5.9	22.3	92.3*	6.5	59.9*	-11.8	4.5	-1.4	-1.6
COc1ccc2c(c1)c(=O)oc1cc(OCC(=O)N3CCc4ccccc4C3)ccc12	62.1*	81.3*	27.2	24.0	104.9*	8.9	68.5*	-18.9	-6.2	17.1	-1.9
COc1ccc(NC(=O)C2CC(c3cccc(Br)c3)=NO2)cc1OC (centres undefined)	0.6	-12.3	-2.7	2.7	-2.2	4.2	·	·	·	·	·
COc1ccc(CCN2C(=O)COc3ccccc3C2C(=O)NCc2ccccc2)cc1OC (centres undefined)	-1.5	·	·	-3.4	·	·	·	·	·	·	·
CCOc1ccc(C(=O)Nc2cc(C)c3c(=O)oc4ccccc4c3n2)cc1	-0.2	-9.1	5.8	-45.2	45.7	-0.8	·	·	·	·	·
Cc1cccc(N2NC(=O)/C(=C/c3ccc(-c4ccc(Cl)c(C(=O)O)c4)o3)C2=O)c1	26.0	71.3*	21.4	29.8	83.7*	4.9	55.6*	-23.0	12.0*	12.0	0.3
C=C(C)C(=O)Nc1cccc(C2=NOC3(C2)C[C@@H](C(N)=O)N(C(=O)/C(C)=C/C)C3)c1 (some centres undefined)	-2.1	99.4*	8.5	98.2*	109.7*	0.3	68.5*	-7.9	-6.9	101.5*	-1.7	Beacon interf DR=>99
COCC(=O)N(C)C[C@@H]1Oc2ncc(Br)cc2C(=O)N([C@@H](C)CO)C[C@H]1C	-0.5	·	2.3	-0.3	-2.3	·	·	·	·	·	·
C#CCSc1nc2sc3c(c2c(=O)n1C)CCC3	14.0	74.7*	93.0*	13.2	61.4*	-0.7	48.2*	-17.8	-26.0	0.1	-4.1
CC(C)(CS(=O)(=O)[O-])NC(=O)CC[N+](C)(C)CCO	-1.8	60.0*	51.7*	27.6	116.3*	-3.9	43.1*	-12.6	-10.7	85.9*	5.7	Beacon interf DR=>99
Cc1cc2oc(C(=O)NCCc3ccc(S(N)(=O)=O)cc3)c(C)c2cc1C	49.8*	85.4*	7.6	2.8	79.3*	-7.1	70.8*	-16.1	-11.0	2.7	2.3
CCOc1ccc(N=C2NC(=O)S/C2=C\c2ccc(OC)cc2)cc1	44.1	61.4*	16.2	-3.8	63.9*	-3.5	77.9*	-2.7	2.6	2.8	3.6
COC1=CC(=O)OC(c2cccc([N+](=O)[O-])c2)C1 (centres undefined)	-0.9	·	·	-43.4	·	·	·	·	·	·	·
CC(=O)OC[C@@H]1CN(Cc2cccc(C(F)(F)F)c2)C[C@H](n2cnc3c(NCc4ccco4)ncnc32)O1	1.0	·	1.0	-5.3	5.4	·	·	·	·	·	·
C=C(C)C(=O)Nc1cccc(C2=NOC3(C2)C[C@@H](C(N)=O)N(C(=O)CC(c2ccccc2)c2ccccc2)C3)c1 (some centres undefined)	1.2	62.5*	0.9	77.3*	101.4*	2.2	56.8*	-15.6	-30.6	19.4	2.5
O=C(Cc1cccs1)Nc1ccc(S(=O)(=O)N2CCCCC2)cc1	17.6	89.4*	3.7	2.4	57.4*	-1.3	64.2*	-19.7	6.6*	8.1	4.1
CC(Oc1cccc([N+](=O)[O-])c1)C(=O)NCCC1=CCCCC1 (centres undefined)	-0.4	59.0*	1.0	-18.0	-5.2	5.8	-12.8	-13.6	·	·	·
O=C(O)c1ccccc1-c1c2cc(I)c(=O)c(I)c-2oc2c(I)c(O)c(I)cc12	22.3	77.2*	-75.0	69.4*	34.0	68.6*	65.4*	-23.3	163.6*	·	·	HKDC1 act conf2=43.5
CCCCNC(=O)O[C@@H]1C[C@H]2CCC(=O)N3CC[C@@H](C1)[C@@H]23	-0.3	-5.9	0.3	2.2	-1.2	-5.8	·	·	·	·	·
COc1ccc(NC(=O)C2CCC(CNc3c(N4CCOCC4)c(=O)c3=O)CC2)cc1Cl (centres undefined)	-1.0	-4.0	0.2	2.0	2.3	-2.8	·	·	·	·	·
O=C1CC(=O)NC(SCC(=O)Nc2ccccc2[N+](=O)[O-])=N1	6.6	76.6*	21.3	12.3	64.2*	1.6	66.6*	-12.3	13.1*	32.9*	2.7	Beacon interf DR=>99
CCN1CCN(C(=S)c2ccc(OCC(=O)Nc3ccc(OC)cc3)cc2)CC1	-0.5	-1.6	6.7	0.7	1.7	-5.5	·	·	·	·	·
CCCC(NC(=O)Cc1c(C)c2cc3c(C)c(C)oc3c(C)c2oc1=O)C(=O)N[C@@H](Cc1ccccc1)C(=O)O (some centres undefined)	21.4	98.1*	10.5	19.6	18.5	52.0*	87.7*	-7.9	-18.3	·	·	HKDC1 act conf2=-19.1
CCOc1ccc(CCNC(=O)c2ccc(OCc3c(C)noc3C)cc2)cc1OCC	-0.9	-6.9	-0.5	2.2	-1.8	-4.4	·	·	·	·	·
CC(/C=C/c1ccccc1F)=N\NC(=O)c1ccccc1	-0.4	-8.6	-0.8	-15.8	1.6	11.3	·	·	·	·	·
COc1ccc(CC(N)c2csc(NC(=O)c3cc(C(C)(C)C)oc3C)n2)cc1 (centres undefined)	-1.2	·	1.4	-127.7	-19.2	·	·	·	·	·	·
O=C(CSc1ccccn1)Nc1ccc2c(c1)C(=O)c1ccccc1C2=O	49.0	107.5*	40.7*	35.3	87.0*	14.9	68.8*	0.1	7.8*	12.8	-6.3
